ChEMBL document CHEMBL1671683, “Activity of linezolid in an in vitro pharmacokinetic-pharmacodynamic model using different dosages and Staphylococcus aureus and Enterococcus faecalis strains with and without a hypermutator phenotype” (Antimicrob Agents Chemother, 2010)

What was measured:
[1] = Volume of distribution at steady state in two-compartment pharmacokinetic/pharmacodynamic model at 200 mg, bid administered as 0.5 hr infusion over 24 hrs; format: ADME, organism-based; settings: iv, read-out: Vdss
[2] = in vitro; settings: two-compartment pharmacokinetic/pharmacodynamic model, iv, 800 mg
[3] = Total clearance in two-compartment pharmacokinetic/pharmacodynamic model at 200 mg, bid administered as 0.5 hr infusion over 24 hrs; format: ADME, organism-based; settings: in vivo, iv
[4] = tested on: Enterococcus faecalis; assay: Bactericidal activity against 12.5 hrs peripheral compartment culture samples of Enterococcus faecalis Ef1497 in two-compartment pharmacokinetic/pharmacodynamic model assessed as effect on bacterial count at 600 mg, bid administered as 0.5 hr infusion; format: functional
In short: (§1)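 An 18-h culture concentrated 50-fold was injected into the peripheral compartment 3 h pre-sampling (~10^8 CFU/ml E. faecalis, 10^9 S. aureus). Counts came from dilution plating (detection limit 2–3 log10 CFU/ml), expressed as Δlog CFU/ml from treatment start. Run in duplicate.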

[5] = Cmax in two-compartment pharmacokinetic/pharmacodynamic model at 800 mg, bid administered as 0.5 hrs infusion; format: ADME, organism-based; set-up: dose 800 mg; settings: iv
[6] = tested on: Enterococcus faecalis; assay: Bactericidal activity against 2 hrs peripheral compartment culture samples of Enterococcus faecalis Ef1497 in two-compartment pharmacokinetic/pharmacodynamic model assessed as effect on bacterial count at 600 mg, bid administered as 0.5 hr infusion; format: functional; in short: as §1
[7] = AUC in two-compartment pharmacokinetic/pharmacodynamic model at 800 mg, bid administered as 0.5 hrs infusion; format: ADME; settings: iv
[8] = tested on: Enterococcus faecalis; assay: Bactericidal activity against 1 hr peripheral compartment culture samples of Enterococcus faecalis Ef1497 in two-compartment pharmacokinetic/pharmacodynamic model assessed as effect on bacterial count at 800 mg, bid administered as 0.5 hr infusion; format: functional
In short: (§2)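 Two-compartment hollow-fibre model in cation-adjusted, protein-free MH broth, 37°C. Linezolid given as simulated 0.5-h infusion twice daily. Inoculum grown 18 h, concentrated 50-fold and placed in the peripheral compartment 3 h before t0. Peripheral samples at set times counted by dilution plating. First 10-fold dilution not plated, limiting detection to 2–3 log10 CFU/ml. Δlog CFU/ml taken from t0 count. Duplicates.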

[9] = tested on: Enterococcus faecalis; assay: Bactericidal activity against 14 hrs peripheral compartment culture samples of Enterococcus faecalis Ef1497 in two-compartment pharmacokinetic/pharmacodynamic model assessed as effect on bacterial count at 800 mg, bid administered as 0.5 hr infusion; format: functional; in short: as §1
[10] = tested on: Enterococcus faecalis; assay: Bactericidal activity against 2 hrs peripheral compartment culture samples of Enterococcus faecalis Ef1497 MutM3 in two-compartment pharmacokinetic/pharmacodynamic model assessed as effect on bacterial count at 200 mg, bid administered as 0.5 hr infusion; format: functional; in short: as §1
[11] = tested on: Staphylococcus aureus; assay: Bactericidal activity against 24 hrs peripheral compartment culture samples of Staphylococcus aureus RN4220 in two-compartment pharmacokinetic/pharmacodynamic model assessed as effect on bacterial count at 600 mg, bid administered as 0.5 hr infusion; format: functional; in short: as §1
[12] = Total clearance in two-compartment pharmacokinetic/pharmacodynamic model at 600 mg, bid administered as 0.5 hr infusion over 24 hrs; format: ADME, organism-based; settings: in vivo, iv
[13] = tested on: Enterococcus faecalis; assay: Bactericidal activity against 12 hrs peripheral compartment culture samples of Enterococcus faecalis ATCC 29212 in two-compartment pharmacokinetic/pharmacodynamic model assessed as effect on bacterial count at 600 mg, bid administered as 0.5 hr infusion; format: functional; in short: as §2
[14] = tested on: Enterococcus faecalis; assay: Bactericidal activity against 0.5 hrs peripheral compartment culture samples of Enterococcus faecalis Ef1497 MutM3 in two-compartment pharmacokinetic/pharmacodynamic model assessed as effect on bacterial count at 600 mg, bid administered as 0.5 hr infusion; format: functional; in short: as §2
[15] = Apparent volume of distribution in two-compartment pharmacokinetic/pharmacodynamic model bid administered as 0.5 hr infusion over 24 hrs; settings: in vivo, iv
[16] = tested on: Enterococcus faecalis; assay: Bactericidal activity against 48 hrs peripheral compartment culture samples of Enterococcus faecalis Ef1497 in two-compartment pharmacokinetic/pharmacodynamic model assessed as effect on bacterial count at 800 mg, bid administered as 0.5 hr infusion; format: functional; in short: as §1
[17] = tested on: Enterococcus faecalis; assay: Bactericidal activity against 12.5 hrs peripheral compartment culture samples of Enterococcus faecalis Ef1497 MutM3 in two-compartment pharmacokinetic/pharmacodynamic model assessed as effect on bacterial count at 200 mg, bid administered as 0.5 hr infusion; format: functional; in short: as §1
[18] = tested on: Enterococcus faecalis; assay: Bactericidal activity against 1 hr peripheral compartment culture samples of Enterococcus faecalis ATCC 29212 in two-compartment pharmacokinetic/pharmacodynamic model assessed as effect on bacterial count at 600 mg, bid administered as 0.5 hr infusion; format: functional; in short: as §2
[19] = tested on: Enterococcus faecalis; assay: ABBC (0 to 24 hrs) in Enterococcus faecalis Ef1497 in two-compartment pharmacokinetic/pharmacodynamic model at 800 mg, bid administered as 0.5 hr infusion for 2 days; format: functional
In short: (§3)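 Hollow-fibre two-compartment model in cation-adjusted, protein-free MH broth at 37°C. Human total-plasma linezolid profile simulated as 0.5-h infusion every 12 h for 48 h. Concentrated 18-h culture injected into the peripheral compartment 3 h before first sample, giving about 10^8 (E. faecalis) or 10^9 (S. aureus) CFU/ml. Viable counts by dilution plating over 0–24 h. Area indices calculated versus growth control curve. Duplicate runs.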

[20] = tested on: Enterococcus faecalis; assay: AUBC (0 to 24 hrs) in Enterococcus faecalis ATCC 29212 in two-compartment pharmacokinetic/pharmacodynamic model at 600 mg, bid administered as 0.5 hr infusion for 2 days; format: functional; in short: as §3
[21] = tested on: Staphylococcus aureus; assay: Bactericidal activity against 14 hrs peripheral compartment culture samples of Staphylococcus aureus RN4220 MutS2 in two-compartment pharmacokinetic/pharmacodynamic model assessed as effect on bacterial count at 600 mg, bid administered as 0.5 hr infusion; format: functional; in short: as §1
[22] = tested on: Enterococcus faecalis; assay: Bactericidal activity against 2 hrs peripheral compartment culture samples of Enterococcus faecalis ATCC 29212 in two-compartment pharmacokinetic/pharmacodynamic model assessed as effect on bacterial count at 200 mg, bid administered as 0.5 hr infusion; format: functional; in short: as §1
[23] = Volume of distribution at steady state in two-compartment pharmacokinetic/pharmacodynamic model bid administered as 0.5 hr infusion over 24 hrs; settings: in vivo, iv; read-out: Vdss
[24] = tested on: Enterococcus faecalis; assay: Bactericidal activity against 13 hrs peripheral compartment culture samples of Enterococcus faecalis Ef1497 MutM3 in two-compartment pharmacokinetic/pharmacodynamic model assessed as effect on bacterial count at 200 mg, bid administered as 0.5 hr infusion; format: functional; in short: as §1
[25] = Volume of distribution at steady state in two-compartment pharmacokinetic/pharmacodynamic model at 400 mg, bid administered as 0.5 hrs infusion; format: ADME, organism-based; settings: iv, read-out: Vdss
[26] = Total clearance in two-compartment pharmacokinetic/pharmacodynamic model at 200 mg, bid administered as 0.5 hrs infusion; format: ADME, organism-based; settings: iv
[27] = tested on: Enterococcus faecalis; assay: Bactericidal activity against 13 hrs peripheral compartment culture samples of Enterococcus faecalis Ef1497 in two-compartment pharmacokinetic/pharmacodynamic model assessed as effect on bacterial count at 600 mg, bid administered as 0.5 hr infusion; format: functional; in short: as §1
[28] = tested on: Staphylococcus aureus; assay: Bactericidal activity against 12.5 hrs peripheral compartment culture samples of Staphylococcus aureus RN4220 MutS2 in two-compartment pharmacokinetic/pharmacodynamic model assessed as effect on bacterial count at 600 mg, bid administered as 0.5 hr infusion; format: functional; in short: as §1

Question: What does the source list for `CC(=O)NC[C@H]1CN(c2ccc(N3CCOCC3)c(F)c2)C(=O)O1` [LINEZOLID]?
Answer: Vd [1]: 117 L; half-life at 0.5 h [2]: 5.01 h; clearance [3]: 252 mL/min; log10CFU/ml [4]: -0.14; Cmax [5]: 19200 ng/mL; log10CFU/ml [6]: 0.08; AUC at 0.5 h [7]: 38200 ng·h/mL; log10CFU/ml [8]: -0.02; log10CFU/ml [9]: -0.05; log10CFU/ml [10]: 0.06; log10CFU/ml [11]: -0.17; clearance [12]: 215 mL/min; log10CFU/ml [13]: 0.15; log10CFU/ml [14]: -0.01; Vd [15]: 115 L; log10CFU/ml [16]: -1.16; log10CFU/ml [17]: 0.23; log10CFU/ml [18]: -0.12; ABBC [19]: 3.6 log10CFU/ml.hr; AUBC [20]: 217.8 log10CFU/ml.hr; log10CFU/ml [21]: -0.58; log10CFU/ml [22]: 0.09; Vd [23]: 100 L; log10CFU/ml [24]: 0.23; Vd [25]: 112 L; clearance [26]: 248 mL/min; log10CFU/ml [27]: 0.09; log10CFU/ml [28]: -0.06
